Assay results: ChEMBL document CHEMBL3779764, “Identification and Structure-Activity Relationships of Diarylhydrazides as Novel Potent and Selective Human Enterovirus Inhibitors” (J Med Chem, 2016); call rule not given here

Experiments:
Enterovirus A71 [1] = assay: Antiviral activity against Human enterovirus 71 infected in monkey African green Vero cells by MTS-based CPE reduction assay; assay type: functional, organism-based
Summary of the method: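 Vero cells (5 × 10^5) seeded, then given serial compound dilutions plus 100 TCID50 EV71. Incubated at 37 °C for 24-36 h until complete CPE in the virus-infected, compound-free control. Viability read by MTS/PMS at 498 nm. EC50 is the concentration inhibiting virus-induced CPE by 50%. At least three repeats.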

Enterovirus A71 [2] = assay: Antiviral activity against Enterovirus 71 infected in human RD cells after 24 to 36 hrs by MTS-based CPE reduction assay; assay type: functional, organism-based
Summary of the method: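 RD cells given serial compound dilutions with EV71. Incubated at 37 °C for 24-36 h until full CPE in the virus control. Viability read by MTS/PMS at 498 nm. EC50 is the concentration giving 50% inhibition of virus-induced CPE. At least three independent experiments.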

[3] = Cytotoxicity against african green monkey Vero cells assessed as reduction in cell viability after 24 to 36 hrs by MTS-based CPE reduction assay; settings: chlorocebus sabaeus
Summary of the method: (§1)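 Noninfected Vero or RD cells exposed to serial compound dilutions under the CPE-assay conditions (37 °C, 24-36 h). Viability measured by MTS/PMS absorbance at 498 nm. CC50 is the concentration causing 50% death of noninfected cells.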

[4] = Selectivity index, ratio of CC50 for african green monkey Vero cells to EC50 for Enterovirus 71; assay type: toxicity, cell-based; settings: read-out: Ratio CC50/EC50
Summary of the method: (§2)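 Selectivity index is CC50/EC50, both taken from MTS-based CPE reduction assays in the same cell line (Vero or RD).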

RD = assay: Cytotoxicity against human RD cells assessed as reduction in cell viability after 24 to 36 hrs by MTS-based CPE reduction assay; assay type: functional; summary of the method: as §1
[5] = Selectivity index, ratio of CC50 for human RD cells to EC50 for Enterovirus 71; assay type: toxicity, cell-based; settings: read-out: Ratio CC50/EC50; summary of the method: as §2
[6] = Enterovirus A, Vero, read-out: EC50
[7] = Enterovirus A, RD, read-out: EC50

## O=C(NNc1c(Cl)cccc1Cl)c1ccc(F)cc1
Enterovirus A71 [1]; vero
  EC50: Not Active
Enterovirus A71 [2]; rd
  EC50: Not Active

## CCc1cccc(CC)c1NNC(=O)c1ccc(C(C)(C)C)cc1
Enterovirus A71 [1]; [6]
  EC50: > 100 µM
Enterovirus A71 [2]; [7]
  EC50: > 100 µM

## COc1cccc(OC)c1NNC(=O)c1ccc(C(C)(C)C)cc1
[3]
  CC50: > 244 µM
Enterovirus A71 [1]; [6]
  EC50: 10.4 µM
[4]
  selectivity ratio: > 23.4
Enterovirus A71 [2]; [7]
  EC50: 27.4 µM
RD
  CC50: > 244 µM
[5]
  selectivity ratio: > 8.9

## Cc1ccc(C(=O)NNc2c(C)cccc2Cl)cc1
[3]
  CC50: > 291 µM
Enterovirus A71 [1]; [6]
  EC50: 13 µM
[4]
  selectivity ratio: > 22.5
Enterovirus A71 [2]; [7]
  EC50: 26.9 µM
RD
  CC50: > 291 µM
[5]
  selectivity ratio: > 10.8

## CCCc1ccc(C(=O)NNc2c(C)cccc2C)cc1
[3]
  CC50: > 283 µM
Enterovirus A71 [1]; [6]
  EC50: 0.95 µM
[4]
  selectivity ratio: > 298
Enterovirus A71 [2]; [7]
  EC50: 2.64 µM
RD
  CC50: > 283 µM
[5]
  selectivity ratio: > 107

## O=C(NNc1c(Cl)cccc1Cl)c1ccccc1
Enterovirus A71 [1]; [6]
  EC50: > 100 µM
Enterovirus A71 [2]; [7]
  EC50: > 100 µM

## COc1ccc(C(=O)NNc2c(C)cccc2C)cc1
[3]
  CC50: > 296 µM
Enterovirus A71 [1]; [6]
  EC50: 12.3 µM
[4]
  selectivity ratio: > 24
Enterovirus A71 [2]; [7]
  EC50: 29 µM
RD
  CC50: > 296 µM
[5]
  selectivity ratio: > 10.2

## CCOc1ccc(C(=O)NNc2c(Cl)cc(Cl)cc2Cl)cc1
Enterovirus A71 [1]; [6]
  EC50: > 100 µM
Enterovirus A71 [2]; [7]
  EC50: > 100 µM

## CCOc1ccc(C(=O)NNc2c(C)cccc2Cl)cc1
[3]
  CC50: > 262 µM
Enterovirus A71 [1]; [6]
  EC50: 0.39 µM
[4]
  selectivity ratio: > 673
Enterovirus A71 [2]; [7]
  EC50: 0.82 µM
RD
  CC50: > 262 µM
[5]
  selectivity ratio: > 319

## CCOc1ccc(C(=O)NNc2c(F)cccc2F)cc1
[3]
  CC50: > 274 µM
Enterovirus A71 [1]; [6]
  EC50: 66.7 µM
[4]
  selectivity ratio: > 4.1
Enterovirus A71 [2]; [7]
  EC50: > 100 µM

## CSc1ccc(C(=O)NNc2c(C)cccc2Cl)cc1
[3]
  CC50: 107 µM
Enterovirus A71 [1]; [6]
  EC50: 6.13 µM
[4]
  selectivity ratio: 17.4
Enterovirus A71 [2]; [7]
  EC50: 15.4 µM
RD
  CC50: 134 µM
[5]
  selectivity ratio: 8.7

## CCc1ccc(C(=O)NNc2c(C)cccc2Cl)cc1
[3]
  CC50: 81.7 µM
Enterovirus A71 [1]; [6]
  EC50: 6.37 µM
[4]
  selectivity ratio: 12.8
Enterovirus A71 [2]; [7]
  EC50: 10.5 µM
RD
  CC50: 105 µM
[5]
  selectivity ratio: 10

## Cc1ccc(C(=O)NNc2c(Cl)cccc2Cl)cc1
[3]
  CC50: > 271 µM
Enterovirus A71 [1]; [6]
  EC50: 1.28 µM
[4]
  selectivity ratio: > 212
Enterovirus A71 [2]; [7]
  EC50: 0.96 µM
RD
  CC50: > 271 µM
[5]
  selectivity ratio: > 281

## O=C(NNc1c(Br)cccc1Br)c1ccccc1
[3]
  CC50: > 216 µM
Enterovirus A71 [1]; [6]
  EC50: 0.86 µM
[4]
  selectivity ratio: > 251
Enterovirus A71 [2]; [7]
  EC50: 2.43 µM
RD
  CC50: > 216 µM
[5]
  selectivity ratio: > 89.1

## CCCc1ccc(C(=O)NNc2c(Cl)cccc2Cl)cc1
[3]
  CC50: > 248 µM
Enterovirus A71 [1]; [6]
  EC50: 0.42 µM
[4]
  selectivity ratio: > 589
Enterovirus A71 [2]; [7]
  EC50: 0.44 µM
RD
  CC50: > 248 µM
[5]
  selectivity ratio: > 562

## O=C(NNc1c(Cl)cccc1Cl)c1ccccn1
Enterovirus A71 [1]; [6]
  EC50: > 100 µM
Enterovirus A71 [2]; [7]
  EC50: > 100 µM

## Cc1cccc(C)c1NNC(=O)c1ccc(N(C)C)cc1
[3]
  CC50: > 282 µM
Enterovirus A71 [1]; [6]
  EC50: 0.29 µM
[4]
  selectivity ratio: > 974
Enterovirus A71 [2]; [7]
  EC50: 0.69 µM
RD
  CC50: > 282 µM
[5]
  selectivity ratio: > 411

## CCc1ccc(C(=O)NNc2c(Br)cccc2Br)cc1
[3]
  CC50: > 201 µM
Enterovirus A71 [1]; [6]
  EC50: 0.93 µM
[4]
  selectivity ratio: > 216
Enterovirus A71 [2]; [7]
  EC50: 1.58 µM
RD
  CC50: > 201 µM
[5]
  selectivity ratio: > 127

## O=C(NNc1c(Cl)cccc1Cl)c1ccc([N+](=O)[O-])cc1
Enterovirus A71 [1]; vero
  EC50: Not Active
Enterovirus A71 [2]; rd
  EC50: Not Active

## CC(C)(C)c1ccc(C(=O)NNc2c(Cl)cccc2Cl)cc1
[3]
  CC50: 30.8 µM
Enterovirus A71 [1]; [6]
  EC50: 0.47 µM
[4]
  selectivity ratio: 65.6
Enterovirus A71 [2]; [7]
  EC50: 0.85 µM
RD
  CC50: 36.7 µM
[5]
  selectivity ratio: 43.2

## COc1ccc(C(=O)NNc2c(F)cccc2F)cc1
[3]
  CC50: > 288 µM
Enterovirus A71 [1]; [6]
  EC50: 74 µM
[4]
  selectivity ratio: > 3.9
Enterovirus A71 [2]; [7]
  EC50: > 100 µM

## N#Cc1ccc(C(=O)NNc2c(Cl)cccc2Cl)cc1
Enterovirus A71 [1]; vero
  EC50: Not Active
Enterovirus A71 [2]; rd
  EC50: Not Active

## CCOc1ccc(C(=O)NNc2c(Br)cccc2Br)cc1
[3]
  CC50: > 193 µM
Enterovirus A71 [1]; [6]
  EC50: 0.37 µM
[4]
  selectivity ratio: > 522
Enterovirus A71 [2]; [7]
  EC50: 0.53 µM
RD
  CC50: > 193 µM
[5]
  selectivity ratio: > 362

## COc1ccc(C(=O)NNc2c(Cl)cccc2Cl)cc1
[3]
  CC50: > 257 µM
Enterovirus A71 [1]; [6]
  EC50: 0.68 µM
[4]
  selectivity ratio: > 378
Enterovirus A71 [2]; [7]
  EC50: 1.36 µM
RD
  CC50: > 257 µM
[5]
  selectivity ratio: > 189

## O=C(NNc1c(Cl)cccc1Cl)c1ccc(Cl)cc1
Enterovirus A71 [1]; [6]
  EC50: > 100 µM
Enterovirus A71 [2]; [7]
  EC50: > 100 µM

## O=C(NNc1c(Cl)cccc1Cl)c1ccc(Br)cc1
Enterovirus A71 [1]; vero
  EC50: Not Active
Enterovirus A71 [2]; rd
  EC50: Not Active

## Cc1cccc(Cl)c1NNC(=O)c1ccc(C(C)(C)C)cc1
[3]
  CC50: 49.2 µM
Enterovirus A71 [1]; [6]
  EC50: 0.79 µM
[4]
  selectivity ratio: 62.3
Enterovirus A71 [2]; [7]
  EC50: 0.97 µM
RD
  CC50: 63.2 µM
[5]
  selectivity ratio: 65.1

## O=C(NNc1c(Cl)cccc1Cl)c1cccs1
Enterovirus A71 [1]; [6]
  EC50: > 100 µM
Enterovirus A71 [2]; [7]
  EC50: > 100 µM

## CCc1ccc(C(=O)NNc2c(C)cccc2C)cc1
[3]
  CC50: 135 µM
Enterovirus A71 [1]; [6]
  EC50: 1.57 µM
[4]
  selectivity ratio: 86.2
Enterovirus A71 [2]; [7]
  EC50: 2.75 µM
RD
  CC50: 164 µM
[5]
  selectivity ratio: 59.7

## COc1ccccc1C(=O)NNc1c(Cl)cccc1Cl
Enterovirus A71 [1]; [6]
  EC50: > 100 µM
Enterovirus A71 [2]; [7]
  EC50: > 100 µM

## Cc1cccc(Cl)c1NNC(=O)c1ccc(N(C)C)cc1
[3]
  CC50: 92.8 µM
Enterovirus A71 [1]; [6]
  EC50: 0.28 µM
[4]
  selectivity ratio: 332
Enterovirus A71 [2]; [7]
  EC50: 0.16 µM
RD
  CC50: 106 µM
[5]
  selectivity ratio: 682

## O=C(NNc1c(Cl)cccc1Cl)c1cccc(Cl)c1
Enterovirus A71 [1]; vero
  EC50: Not Active
Enterovirus A71 [2]; rd
  EC50: Not Active

## CC(C)c1cccc(C(C)C)c1NNC(=O)c1ccc(C(C)(C)C)cc1
Enterovirus A71 [1]; [6]
  EC50: > 100 µM
Enterovirus A71 [2]; [7]
  EC50: > 100 µM

## CCCc1ccc(C(=O)NNc2c(Br)cccc2Br)cc1
[3]
  CC50: > 194 µM
Enterovirus A71 [1]; [6]
  EC50: 3.54 µM
[4]
  selectivity ratio: > 54.8
Enterovirus A71 [2]; [7]
  EC50: 4.62 µM
RD
  CC50: > 194 µM
[5]
  selectivity ratio: > 42

## CN(C)c1ccc(C(=O)NNc2c(F)cccc2F)cc1
[3]
  CC50: > 275 µM
Enterovirus A71 [1]; [6]
  EC50: 17.9 µM
[4]
  selectivity ratio: > 15.3
Enterovirus A71 [2]; [7]
  EC50: 23.5 µM
RD
  CC50: > 275 µM
[5]
  selectivity ratio: > 11.7

## CC(C)(C)c1ccc(C(=O)NNc2c(F)cccc2F)cc1
[3]
  CC50: 150 µM
Enterovirus A71 [1]; [6]
  EC50: 2.19 µM
[4]
  selectivity ratio: 68.4
Enterovirus A71 [2]; [7]
  EC50: 4.27 µM
RD
  CC50: 184 µM
[5]
  selectivity ratio: 43

## COc1ccc(C(=O)NNc2c(Br)cccc2Br)cc1
[3]
  CC50: > 200 µM
Enterovirus A71 [1]; [6]
  EC50: 3.32 µM
[4]
  selectivity ratio: > 60.2
Enterovirus A71 [2]; [7]
  EC50: 2.63 µM
RD
  CC50: > 200 µM
[5]
  selectivity ratio: > 76.1

## COc1ccc(C(=O)NNc2c(C)cccc2Cl)cc1
[3]
  CC50: > 275 µM
Enterovirus A71 [1]; [6]
  EC50: 5.74 µM
[4]
  selectivity ratio: > 47.9
Enterovirus A71 [2]; [7]
  EC50: 15.4 µM
RD
  CC50: > 275 µM
[5]
  selectivity ratio: > 17.9

## COc1ccccc1C(=O)NNc1c(Br)cccc1Br
[3]
  CC50: 109 µM
Enterovirus A71 [1]; [6]
  EC50: 54.2 µM
[4]
  selectivity ratio: 2
Enterovirus A71 [2]; [7]
  EC50: > 100 µM

## CCOc1ccc(NNC(=O)c2c(Cl)cccc2Cl)cc1
Enterovirus A71 [1]; [6]
  EC50: > 100 µM
Enterovirus A71 [2]; [7]
  EC50: > 100 µM
